Apaf1 inhib: blocks human Apaf-1 apoptosome activity. O14727. AID 489030. reconstituted apoptosome caspase-3 activity, DEVD-Rh110 fluorescence. 0.71% of 330,000 active. inhibition, % at 20 µM; active = inhibition of at least 40% at 20 µM;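 note: plate controls were DMSO wells for no effect and DEVD-CHO caspase inhibitor wells for full effect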
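Medium: Hepes buffer, pH 7.5 / System: biochemical Apaf-1 apoptosome reconstitution / Measured by: Rh110 fluorescence, excitation 480 nm, emission 540 nm / Times: compound with Apaf-1, dATP, procaspase-3 30 min, then 50 min reaction, room temperature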
SENP6 block: inhibitors of human SENP6 protease | Q9GZR1 | 1.8% of 330,000 active | inhibition, % at 10 µM | Recombinant SENP6 catalytic domain, aminoluciferin luminescence;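 active = inhibition above about 50% at the single tested dose, limit read from the data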;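 note: plate controls were DMSO wells with enzyme for no effect and DMSO wells lacking enzyme for full effect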
SENP8 block-1: SENP8 protease inhibition; Q96LD8; purified SENP8, Z-RLRGG-aminoluciferin cleavage, luminescence; inhibition, % at 10 µM; 1.2% of 330,000 active; AID 2540; in the data active = inhibition above about 50%
Target sequence (Q96LD8 whole entry, looked up): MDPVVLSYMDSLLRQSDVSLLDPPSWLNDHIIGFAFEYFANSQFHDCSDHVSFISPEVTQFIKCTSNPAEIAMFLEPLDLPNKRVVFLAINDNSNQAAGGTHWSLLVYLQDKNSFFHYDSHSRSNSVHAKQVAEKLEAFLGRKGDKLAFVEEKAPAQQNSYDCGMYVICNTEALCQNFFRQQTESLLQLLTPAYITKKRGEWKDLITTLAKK
UBC13 polyUb: blocks human UBC13 polyubiquitin chain formation | P61088 | TR-FRET | inhibition, % at 20 µM | 0.47% of 330,000 active | AID 485273; in the data active = inhibition above about 45%, passing the limit was not always enough
SENP8 block-2: blocks human SENP8 cleavage of Nedd8 substrate; 0.64% of 360,000 active; inhibition, % at 20 µM; recombinant SENP8, Nedd8 substrate fluorescence; Q96LD8; in the data active = inhibition mostly above about 40%, no sharp cut-off; inactive = mostly below about 27%
SENP7 inh: inhibitors of human SENP7 protease. recombinant SENP7, Z-RLRGG-aminoluciferin luminescence, 40 min. inhibition, % at 5 µM. 1.5% of 330,000 active;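 active = inhibition above about 50% at the single test dose, limit read from the data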;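 note: plate controls were DMSO with enzyme for no effect and no enzyme buffer wells for full effect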
Target sequence (Q9BQF6 706-1050 limits assumed): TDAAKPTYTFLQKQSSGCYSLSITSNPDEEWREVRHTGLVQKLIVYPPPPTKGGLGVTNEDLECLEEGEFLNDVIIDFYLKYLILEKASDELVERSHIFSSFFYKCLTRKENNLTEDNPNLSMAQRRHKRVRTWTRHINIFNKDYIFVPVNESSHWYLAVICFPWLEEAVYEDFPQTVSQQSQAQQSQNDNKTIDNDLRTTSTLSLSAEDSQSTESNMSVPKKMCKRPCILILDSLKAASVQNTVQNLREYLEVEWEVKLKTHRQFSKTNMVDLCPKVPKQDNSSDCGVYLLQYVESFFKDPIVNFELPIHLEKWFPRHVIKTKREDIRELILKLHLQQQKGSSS
* = called active by the depositor; i = inactive; x = not tested or not shown. This is a sample that favours compounds with a hit; in the whole collection about 3.1% have one here.

SMILES	Apaf1 inhib	SENP6 block	SENP8 block-1	UBC13 polyUb	SENP8 block-2	SENP7 inh
COc1ccc(-n2nc(C(=O)NCC(=O)NC3CCCCCC3)c3ccccc3c2=O)c(OC)c1	47.9*	-14.6	4.0	8.6	-26.8	-2.2
N#Cc1c2c(c(-n3cnc4ccccc43)n3c1nc1ccccc13)CCC2	44.9*	-21.3	-1.6	-0.1	-352.1	-1.3
CC(C)CCNC(=O)C(c1ccco1)N(Cc1ccccc1)C(=O)c1snc(C(N)=O)c1N (stereo not drawn)	2.2	-10.2	-6.8	32.0	-282.8	-7.0
N#C/C(=C/C1=C(N2CCOCC2)C(=C/c2cccc([N+](=O)[O-])c2)/CC1)C(=O)Nc1ccccc1F	x	x	x	x	36.0	x
COc1cc(C(O)c2nc(/C=C/c3ccc(C(F)(F)F)cc3)cs2)ccc1F (stereo not drawn)	x	x	x	x	-50.4	x
CCOC(=O)N1CCC(Nc2c(-c3ccc(C)c(C)c3)c(=O)c2=O)CC1	-201.7	4.5	0.9	-10.9	47.2*	4.5
O=C(NC1CCS(=O)(=O)C1)Oc1ccccc1 (stereo not drawn)	51.1*	-7.4	-5.1	0.5	24.9	-9.3
Cc1csc(NC(=O)C2(C)CCN2C(=O)C(C)C)c1C#N (stereo not drawn)	x	x	x	x	12.9	x
COc1ccc(CCCNC(=O)C2Cc3c(-c4ccc5c(c4)OCO5)ccnc3O2)cc1 (stereo not drawn)	x	x	x	x	-56.5	x
O=C(O)c1ccc(N/N=C/C2=Cc3ccccc3OC2)cc1	4.3	100.6*	98.0*	-12.8	-231.1	98.9*
COc1ccc(Br)c(Cn2c(C)c(C(=O)NCc3cccc([N+](=O)[O-])c3)sc2=O)c1	x	x	x	x	6.1	x
O=[N+]([O-])c1cccc(COc2cccc(CN3CCCCC3)c2)c1	x	x	x	x	3.4	x
COc1cccc(NC2=C(NCCO)C(=O)c3ccccc3C2=O)c1	16.0	20.4	22.7	-93.1	53.7*	6.1
O=C(O)c1cccnc1C(=O)O	-7.6	2.0	2.4	-2.1	41.2*	1.4
C/C(=N\Nc1cccc2cccnc12)c1ccc[nH]1	6.5	30.0	74.5*	-11.2	35.8	57.4*
C#CCN(C[C@H]1[C@H](OC(=O)Nc2c(C)noc2C)[C@H](OC(=O)Nc2c(C)noc2C)C[C@@H](C(=O)OC)[C@H]1C(=O)OC)S(=O)(=O)c1ccc(C)cc1	x	x	x	x	-1.3	x
Cc1ccc(NC(=O)Nc2nc3ccc(S(C)(=O)=O)cc3s2)cc1	4.5	-17.7	-7.4	2.2	-47.1	12.5
COc1ccc2c(c1)CCc1c(C(=O)NCCN3CCOCC3)noc1-2	-2.9	5.6	5.0	-3.0	-7.1	0.3
O=c1[nH]c(S)c(/C=C2\C=Nc3ccccc32)s1	11.8	24.8	11.2	-97.8	51.7*	10.6
C/C(=N\NC(=O)c1ccco1)c1ccc(NC(=O)c2ccccc2)cc1	12.0	9.3	-4.4	-9.1	-13.9	-3.9
CCCCN1C(=O)c2ccc(C(=O)Nc3cccc(C)c3C)cc2C1=O	-1.7	-4.3	-1.5	3.1	12.4	4.1
N#CCC1(O)C(=O)N(Cc2ccccc2)c2ccccc21 (stereo not drawn)	x	x	x	x	-1.4	x
Cc1ccc(S(=O)(=O)C[C@@H]2OC[C@H](C)N2S(=O)(=O)c2ccc(C)cc2)cc1	x	x	x	x	17.7	x
CCOc1cc(C2Nc3cccc4cccc(c34)N2)ccc1O	14.5	31.3	1.7	-35.7	58.9*	2.5
C[C@]12CC[C@@H]3c4cc(O)c(O)cc4CC[C@H]3[C@@H]1CC[C@@H]2O	10.1	1.2	-4.4	13.4	40.8*	11.3
SMILES	Apaf1 inhib	SENP6 block	SENP8 block-1	UBC13 polyUb	SENP8 block-2	SENP7 inh
Cc1ccnc(NC(=O)COc2ccccc2[N+](=O)[O-])c1	x	x	x	x	-1.6	x
CCc1ccc(C(=O)COC(=O)c2ccccc2OC)cc1	-7.4	89.1*	82.3*	-1.6	5.5	91.3*
O=C1C(Cl)=C(N2CCN(c3ccccc3[N+](=O)[O-])CC2)C(=O)c2ccccc21	x	x	x	x	60.6*	x
N#Cc1ccsc1NC(=O)COC(=O)c1cc2ccccc2cc1O	-4.8	96.4*	89.3*	-7.3	-82.9	89.0*
C#CCOCCOCCOCCNc1nc(N2CCN(C(=O)[C@H](Cc3ccc(O)cc3)n3cc([C@@H](N)CC(C)C)nn3)CC2)nc(N2CCN(C(=O)[C@H](Cc3ccc(O)cc3)n3cc([C@@H](N)CC(C)C)nn3)CC2)n1	13.1	-12.5	1.0	63.3*	x	2.5
CCOC(=O)N=Nc1c2ccccc2c2nc3no[nH]c3nc12	88.4*	61.8*	31.1	-176.6	94.5*	31.5
C/C(=N\Nc1ccc(C(=O)c2c(C)cc3ccccn23)cc1[N+](=O)[O-])c1ccc(O)cc1	-5.9	-1.2	-4.3	-77.2	62.4*	-1.2
O=C(N/N=C/c1ccc(N2CCOCC2)cc1)c1ccc(NS(=O)(=O)c2cccs2)cc1	8.2	-16.0	-7.3	-2.5	-406.2	-6.5
Cc1cc(C(F)(F)F)n2[nH]c(=O)c(N=Nc3ccccc3)c2n1	12.3	1.9	-6.2	-41.4	29.0	-16.7
CCOc1ccccc1C1NC(=O)c2ccccc2N1 (stereo not drawn)	x	x	x	x	i	x
O=C(O)c1ccc(N/N=C/c2ccc3nccnc3c2)cc1	-9.5	98.0*	97.1*	-17.9	16.0	100.5*
CCOc1cc(CNc2ccc(O)cc2)ccc1OCc1ccc(Cl)cc1Cl	93.5*	-2.8	-5.6	-2.0	75.4*	71.7*
O=c1cc(-c2ccc(O)c(O)c2)oc2ccc3ccccc3c12	15.9	95.4*	95.8*	2.9	-86.9	99.3*
Cc1nc2c(OCc3ccccc3)cccn2c1N(C)C(=O)C1CCCCC1	x	x	x	x	14.8	x
CC(=O)N1CC2(c3ccccc3)CN(C(C)=O)CC(c3ccccc3)(C1)C2=O	-23.7	69.8*	0.8	20.4	15.7	0.5
COC(=O)C1=C(C(=O)OC)C(C(=O)OC)C(C(=O)OC)C(C(=O)OC)(C(=O)OC)C(C(=O)OC)=C1C(=O)OC (stereo not drawn)	x	x	x	x	-2.1	x
Nc1nc2ccc(Cl)cc2cc1C(=O)NCCc1c[nH]c2ccccc12	x	x	x	x	-343.4	x
COc1cccc(C(=O)Nc2cccc(C(C)=O)c2)c1	1.9	-8.2	11.2	-0.1	-6.6	35.1
C=CCOc1ccc(/C=C/C(C)=N\O)cc1	13.2	79.4*	83.4*	-0.5	14.7	88.9*
CN(CCc1ccccc1)C(C(=O)c1ccc2c(c1)OCO2)c1nnnn1-c1ccccc1NC(=O)OC(C)(C)C (stereo not drawn)	x	x	x	x	-15.3	x
O=C(CC[C@H]1O[C@@H](n2ccc(=O)[nH]c2=O)[C@H](O)[C@@H]1O)NCCc1c[nH]c2ccccc12	x	x	x	x	20.8	x
Cc1cccc(NC(=O)/C(C#N)=C/c2ccccc2O)n1	6.5	24.7	25.4	-7.8	-84.3	-5.4
O=[N+]([O-])c1ccc(Cl)c2c1C1C=CCC1C(c1ccccn1)N2 (stereo not drawn)	25.8	8.8	-5.6	-20.2	42.5*	0.3
Cc1[nH]n(-c2ccccc2)c(=O)c1/C=N/c1ccccn1	6.9	-9.6	1.1	-1.2	40.9*	0.7
O=C(Nc1ccc2c(c1)CCCN2C(=O)c1ccccc1)c1ccccc1Br	20.8	37.9	25.0	-3.3	17.4	19.6
COc1ccc(Nc2c([N+](=O)[O-])ccc3c2=NC2(CCCCC2)N=3)cc1	23.9	11.8	1.1	-155.1	18.9	-0.8

Screens from PubChem.
